Series [1] in a line: Binding affinity to Mycobacterium tuberculosis CysM expressed in Escherichia coli strain BL21 (DE3) incubated for 5 mins by PLP fluorescence-based screening assay. The procedure, abridged:
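Binding measured by the rise in fluorescence emission of the enzyme-bound PLP cofactor on ligand binding, using recombinant CysM at 2 µM. Kd obtained by fitting the ligand concentration dependence to a 1:1 binding-site model. Affinities approaching sub-µM are limited by protein concentration.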

Series [2] concerns Mycobacterium tuberculosis. The series is described as follows: Inhibition of Mycobacterium tuberculosis CysM expressed in Escherichia coli strain BL21 (DE3) assessed as apparent first-order rate constant for the formation of the alpha-aminoacrylate intermediate at 100 uM incubated for 5 mins in presence of OPS by spectrophotometry. The procedure, abridged: (§1)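 Orthogonal activity assay with recombinant CysM, following formation of the α-aminoacrylate intermediate in the first half-reaction with OPS. Apparent first-order rate constants (kobs) determined. Only residual activities below 20% are reliably quantified; >20% remaining activity is reported as a limit.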

Series [3] relates to Mycobacterium tuberculosis. The series is described as follows: Antimycobacterial activity against Mycobacterium tuberculosis H37Rv assessed as inhibition of microbial growth incubated for 5 days by alamar blue assay. It is filed as functional. The settings on record: 120 h, time 5 day. (In general: Alamar Blue is a resazurin reagent that responds to reducing activity.)
The test system of series [4] is Mycobacterium tuberculosis. The series is described as follows: Inhibition of Mycobacterium tuberculosis CysM expressed in Escherichia coli strain BL21 (DE3) assessed as reduction in amino-acrylate intermediate formation by measuring residual enzyme activity at 100 uM incubated for 5 mins in presence of OPS by spectrophotometry. The procedure, abridged: as §1
Series [5] has as its system Mycobacterium tuberculosis. The series is described as follows: Antimycobacterial activity against Mycobacterium tuberculosis H37Rv grown under nutrient starvation condition assessed as reduction in nonreplicating cells count incubated for 7 days at 10 ug/ml. It is filed as functional. To be noted: for log(activity): dose 10 µg/ml, time 7 day; for Activity: dose 10.0 µg/ml, time 7.0 day.

Series [6] deals with Mycobacterium tuberculosis. The series is described as follows: Bactericidal activity against Mycobacterium tuberculosis H37Rv grown under nutrient starvation condition assessed as reduction in nonreplicating cells count incubated for 7 days at 10 ug/ml in presence of 0.2 mM cysteine. To be noted: dose 10.0 µg/ml, time 7.0 day. It counts as functional, organism-based. The method, boiled down:
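Nutrient-starved, nonreplicating H37Rv culture exposed to compound at 10 µg/ml alongside added L-cysteine (series 0.0, 0.05, 0.2, 0.5 mM) and an untreated control. Viable bacteria counted by most probable number (MPN) assay. Run in triplicate.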

For series [7], the system named is SH-SY5Y. The series is described as follows: Cytotoxicity in human SH-SY5Y cells assessed as reduction in cell viability at 10 uM incubated for 72 hrs by Cell-titer-Glo assay. It counts as cell-based.
The test system of series [8] is HepG2. The series is described as follows: Cytotoxicity in human HepG2 cells assessed as reduction in cell viability at 10 uM incubated for 72 hrs by Cell-titer-Glo assay. It is filed as cell-based. The settings on record: hepg2, 72 h.
The subject of series [9] is J774.A1. The series is described as follows: Cytotoxicity in mouse J774.A1 cells assessed as reduction in cell viability at 10 uM incubated for 72 hrs by Cell-titer-Glo assay. It counts as cell-based. To be noted: j774.a1, 72 h.
Series [10] deals with THP-1. The series is described as follows: Cytotoxicity in human THP-1 cells assessed as reduction in cell viability at 10 uM incubated for 72 hrs by Cell-titer-Glo assay. It counts as cell-based. The settings on record: thp-1, 72 h.
A short description of series [11]: Binding affinity to Mycobacterium tuberculosis CysK1 by PLP fluorescence-based screening assay.
The test system of series [12] is Mycobacterium tuberculosis. The series is described as follows: Selectivity index, ratio of Kd for binding affinity to Mycobacterium tuberculosis CysK1 to Kd for binding affinity to Mycobacterium tuberculosis CysM expressed in Escherichia coli strain BL21 (DE3).
Series [13] in a line: Binding affinity to Mycobacterium tuberculosis CysK2 by PLP fluorescence-based screening assay.
Series [14] relates to Mycobacterium tuberculosis. The series is described as follows: Selectivity index, ratio of Kd for binding affinity to Mycobacterium tuberculosis CysK2 to Kd for binding affinity to Mycobacterium tuberculosis CysM expressed in Escherichia coli strain BL21 (DE3).
Series [15] addresses T1, Cystathionine beta-synthase (Homo sapiens) (UniProt P35520).
T1 sequence (whole entry): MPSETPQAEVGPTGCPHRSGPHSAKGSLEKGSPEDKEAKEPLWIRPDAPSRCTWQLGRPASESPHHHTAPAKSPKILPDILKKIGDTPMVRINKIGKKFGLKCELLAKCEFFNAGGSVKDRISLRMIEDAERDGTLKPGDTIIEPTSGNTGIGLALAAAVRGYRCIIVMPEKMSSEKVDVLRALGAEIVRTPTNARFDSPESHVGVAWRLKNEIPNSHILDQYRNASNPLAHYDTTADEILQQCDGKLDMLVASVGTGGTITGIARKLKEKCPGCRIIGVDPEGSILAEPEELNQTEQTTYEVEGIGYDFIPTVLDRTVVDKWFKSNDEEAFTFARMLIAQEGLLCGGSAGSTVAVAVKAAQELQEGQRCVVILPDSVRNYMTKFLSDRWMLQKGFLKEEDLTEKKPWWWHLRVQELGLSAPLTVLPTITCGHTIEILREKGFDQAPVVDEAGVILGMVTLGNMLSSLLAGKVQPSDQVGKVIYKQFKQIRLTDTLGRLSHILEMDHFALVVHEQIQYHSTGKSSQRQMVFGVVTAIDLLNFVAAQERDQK
The series is described as follows: (§2) Binding affinity to human CBS by PLP fluorescence-based screening assay.

Series [16] in a line: Binding affinity to Mycobacterium tuberculosis CysM by ITC analysis. (Isothermal titration calorimetry measures the heat released or taken up as one component is titrated into another.)
Series [17] can be described thus: Stability in presence of cysteine assessed as compound degradation incubated for 24 hrs by mass-spectrometry. It counts as physicochemical.
Series [18] is described as follows: Stability in presence of cysteine assessed as compound degradation incubated for 24 hrs by HPLC analysis. It counts as physicochemical.
Series [19] in a line: Stability in presence of cysteine assessed as compound degradation incubated for 24 hrs by spectroscopy analysis. It counts as physicochemical.
Series [20] addresses T2, Cystathionine beta-synthase (Homo sapiens, UniProt P35520).
T2 sequence (P35520 whole entry): T1 sequence (whole entry)
The series is described as §2.

Series [21] can be described thus: Selectivity index, ratio of Kd for binding affinity to human CBS to Kd for binding affinity to Mycobacterium tuberculosis CysM expressed in Escherichia coli strain BL21 (DE3).

Each structure is given as a SMILES string. Activity calls are given as the source filed them. The rule behind the calls is not given here.

Usually Kd stands for the equilibrium constant for the complex coming apart. Take `O=C(Nc1ccc(C(=O)O)c(O)c1)Nc1ccc(Cl)c(Cl)c1`: the Kd entry in series [1] is listed as “Not Active”. Also, the K in series [2] is more than 20 min⁻¹.

Take `O=C(O)c1cccc(NC(=S)Nc2ccc(Cl)cc2)c1`: the dissociation constant (Kd) in series [1] (read-out: Kd) was more than 300 µM. Further, the K in [2] is more than 20 min⁻¹.

For the molecule `O=C(O)c1cccc(NS(=O)(=O)c2ccc(Cl)c(Cl)c2)c1`, the Kd entry in series [1] is “Not Active”. Also, in series [2], the K is more than 20 min⁻¹.

Broadly, the MIC is the lowest concentration found to suppress growth. Regarding `CO[C@H]1/C=C/O[C@@]2(C)Oc3c(C)c(O)c4c(O)c(c(/C=N/N5CCN(C)CC5)c(O)c4c3C2=O)NC(=O)/C(C)=C\C=C\[C@H](C)[C@H](O)[C@@H](C)[C@@H](O)[C@@H](C)[C@H](OC(C)=O)[C@@H]1C` [RIFAMPIN], the MIC in series [3] came to 0.5 µM.

For the molecule `O=C(Nc1cccc(-c2ccccc2)c1)Nc1ccc(C(=O)O)c(O)c1`, in [1] (read-out: Kd), the dissociation constant Kd is 4.5 µM. The K in series [2] stood at 0.48 min⁻¹. In addition, the Activity in [4] was 1.2%. Besides, the MIC in series [3] was 2.2 µM. In addition, in series [5], the “log(activity)” value was determined as 3. The outcome in [6] was inactive.

With `O=C(Nc1cccc(C(=O)O)c1)Nc1cccc(-c2ccccc2)c1`, the Kd in series [1] (read-out: Kd) was found to be 1.7 µM; in [11] it was 96.8 µM; in [13], 22.6 µM. Further, the K in [2] came out at 0.24 min⁻¹. For the same molecule, the Activity in [4] is 0.6%; in series [7], “Non-Toxic”; in [8], “Non-Toxic”; in [9], “Non-Toxic”; in series [10], “Non-Toxic”. For the same molecule, the MIC in series [3] is 18.8 µM. The figures for the Ratio in [12] and in series [14] were more than 80 and 15, respectively. For the same molecule, the outcome in series [15] was inactive.

Molecule `O=C(Nc1ccc(Br)cc1)Nc1cccc(C(=O)O)c1` came in with an equilibrium dissociation constant (Kd) in series [16] of 1.4 µM. Also, the K in series [2] came to 0.48 min⁻¹. For the same molecule, the Activity in series [4] was 1.2%; in series [7], “Non-Toxic”; in series [8] it was “Non-Toxic”; in series [9], “Non-Toxic”; in [10], “Non-Toxic”. For the same molecule, in series [3], the MIC was 18.6 µM. Further, the outcome in series [5] was inactive.

With `Cc1ccc(NC(=O)Nc2cccc(C(=O)O)c2)cc1`, the Kd in [1] (read-out: Kd) came to 8 µM. In addition, the K in series [2] was 1.92 min⁻¹. In addition, the Activity in series [4] stood at 4.9%. The MIC in series [3] amounted to 23.1 µM.

Take `NNC(=O)c1ccncc1` [ISONIAZID]: the MIC in series [3] is 0.4 µM. Besides, in series [5], the “log(activity)” value was found to be 1.

With `O=C(Nc1cccc(-c2nnn[nH]2)c1)Nc1ccc(Cl)c(Cl)c1`, the Kd entry in [1] is given as “Not Active”. For the same molecule, the K in series [2] was more than 20 min⁻¹.

Turning to `O=C(Nc1cccc(-c2ccccc2)c1)Nc1ccc(O)c(C(=O)O)c1`, the Kd in [16] is 2.2 µM. Further, the K in [2] came to 0.23 min⁻¹. For the same molecule, the Activity is 0.6% in [4]; “Non-Toxic” in [7]; “Non-Toxic” in series [8]; “Non-Toxic” in series [9]; “Non-Toxic” in series [10].

Regarding `O=C(Nc1ccc([N+](=O)[O-])cc1)Nc1cccc(C(=O)O)c1`, in [1] (read-out: Kd), the Kd came to 10.5 µM. For the same molecule, in series [2], the K turned out to be 2.22 min⁻¹. For the same molecule, the Activity in series [4] amounted to 5.7%. Besides, the MIC in [3] was 20.7 µM. In [5], the outcome was inactive.

`O=C(Nc1ccc(Cl)cc1)Nc1cccc(C(=O)O)c1` gave a Kd in [16] of 3.4 µM. For the same molecule, the K in series [2] turned out to be 0.24 min⁻¹. The Activity is 0.6% in series [4]; “Non-Toxic” in series [7]; “Non-Toxic” in series [8]; “Non-Toxic” in series [9]; “Non-Toxic” in series [10]. For the same molecule, in series [3], the MIC was determined as 21.5 µM. For the same molecule, the outcome in series [5] was inactive.

For the molecule `CC(=O)c1ccc(NC(=O)Nc2cccc(C(=O)O)c2)cc1`, the Kd in series [1] (read-out: Kd) was found to be 111 µM. The K in series [2] is more than 20 min⁻¹.

As to `COc1ccc(NC(=O)Nc2cccc(C(=O)O)c2)cc1`, the Kd in series [1] (read-out: Kd) amounted to 11.3 µM. Besides, in series [2], the K amounted to 3.84 min⁻¹. In [4], the Activity is 9.9%. Besides, in series [3], the MIC is 21.8 µM. In [5], the result was inactive.

With `O=C(NCc1ccc(Cl)c(Cl)c1)Nc1cccc(C(=O)O)c1`, the Kd in series [1] (read-out: Kd) is more than 300 µM. For the same molecule, in series [2], the K was more than 20 min⁻¹.

In the case of `O=C(Nc1ccc(Cl)c(Cl)c1)Nc1ccc(O)c(C(=O)O)c1`, the Kd entry in series [1] is “Not Active”. Also, the K in series [2] is more than 20 min⁻¹.

Consider `O=C(Nc1ccc(Cl)c(Cl)c1)Nc1ccc(C(=O)O)cc1O`, for which, in [1], the Kd result is reported as “Not Active”. Also, the K in [2] was more than 20 min⁻¹.

For the molecule `O=C(Nc1cccc(C(=O)O)c1)Nc1ccc(Cl)c(Cl)c1`, the Kd in series [16] was 0.32 µM; in [11], 241 µM; in series [13] it was 30.1 µM; in series [20], 94 µM. Moreover, the K in series [2] came out at 0.1 min⁻¹. The Activity in [4] was 0.3%; in [7], “Non-Toxic”; in [8], “Non-Toxic”; in [9], “Non-Toxic”; in series [10], “Non-Toxic”. Also, the MIC in [3] is 9.6 µM. The “log(activity)” value in series [5] came to 3. In addition, in [6], the outcome was inactive. Further, the Stabilty result in [17], in series [18] and in series [19] was “Unstable” in each case. Besides, the Ratio is more than 80 in [12], 15 in series [14] and 300 in [21].

For the molecule `O=C(Nc1ccccc1)Nc1cccc(C(=O)O)c1`, the Kd in series [1] (read-out: Kd) turned out to be 12.9 µM. Besides, the K in series [2] worked out at 1.02 min⁻¹. Besides, in [4], the Activity came to 2.6%.

Consider `O=C(Nc1ccc(-c2cccc(Cl)c2Cl)cc1)Nc1cccc(C(=O)O)c1`, for which the Activity entry in series [7], in [8], in series [9] and in series [10] was “Non-Toxic” throughout.

Consider `Cc1ccc(C(=O)Nc2cccc(C(=O)O)c2)cc1`, for which the Kd result in series [1] was “Not Active”. For the same molecule, the K in series [2] was more than 20 min⁻¹.

The values above are taken from ChEMBL document CHEMBL4680078, “Inhibitors of the Cysteine Synthase CysM with Antibacterial Potency against Dormant Mycobacterium tuberculosis” (J Med Chem, 2016).
